Laboratory results as given in ChEMBL document CHEMBL3576819, “Design, synthesis, biological evaluation and molecular docking studies of phenylpropanoid derivatives as potent anti-hepatitis B virus agents” (Eur J Med Chem, 2015).

Experiments:
Assay type in all cases: functional
[1] = Selectivity index, ratio of CC50 for human HepG2.2.15 cells to IC50 for Hepatitis B virus infected in human HepG2.2.15 cells assessed as inhibition of HBeAg secretion
Outline: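 Selectivity index computed as CC50/IC50, with CC50 from cell death of HepG2.2.15 cells after 9 days of treatment (OD 450 nm) and IC50 from 50% inhibition of HBeAg or HBsAg secretion in the same cells; medium with drug renewed every 3 d.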

[2] = Selectivity index, ratio of CC50 for human HepG2.2.15 cells to IC50 for Hepatitis B virus infected in human HepG2.2.15 cells assessed as inhibition of HBV DNA replication
Hepatitis B virus [3] = assay: Antiviral activity against Hepatitis B virus infected in human HepG2.2.15 cells assessed as inhibition of HBsAg secretion at 150 uM after 3 days by ELISA; details: HepG2 2.2.15, 72 h
Outline: (§1)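 HepG2.2.15 cells (MEM, 10% FBS, 380 µg/ml G418) seeded at 1×10^5 cells/ml, held 24 h at 37 °C, then treated with various drug concentrations; medium with drug renewed every 3 d for up to 9 d. Culture medium sampled on days 3, 6 and 9, stored at -20 °C, and assayed for secreted antigen. Lamivudine as positive control; IC50 = 50% inhibition of secretion; means of at least two experiments.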

Hepatitis B virus [4] = assay: Antiviral activity against Hepatitis B virus infected in human HepG2.2.15 cells assessed as inhibition of HBsAg secretion at 37.5 uM after 3 days by ELISA; details: HepG2 2.2.15, 72 h; outline: as §1
Hepatitis B virus [5] = assay: Antiviral activity against Hepatitis B virus infected in human HepG2.2.15 cells assessed as inhibition of HBsAg secretion at 300 uM after 6 days by ELISA; details: HepG2 2.2.15, 144 h; outline: as §1
Hepatitis B virus [6] = assay: Antiviral activity against Hepatitis B virus infected in human HepG2.2.15 cells assessed as inhibition of HBsAg secretion at 75 uM after 6 days by ELISA; details: HepG2 2.2.15, 144 h; outline: as §1
Hepatitis B virus [7] = assay: Antiviral activity against Hepatitis B virus infected in human HepG2.2.15 cells assessed as inhibition of HBsAg secretion at 37.5 uM after 6 days by ELISA; details: HepG2 2.2.15, 144 h; outline: as §1
Hepatitis B virus [8] = assay: Antiviral activity against Hepatitis B virus infected in human HepG2.2.15 cells assessed as inhibition of HBsAg secretion at 37.5 uM after 9 days by ELISA; details: HepG2 2.2.15, 216 h; outline: as §1
Hepatitis B virus [9] = assay: Antiviral activity against Hepatitis B virus infected in human HepG2.2.15 cells assessed as cell survival at 150 uM after 9 days (reference value: 100%); details: HepG2 2.2.15, 216 h
Outline: (§2)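 HepG2.2.15 cells (MEM, 10% FBS, 380 µg/ml G418, 37 °C, 5% CO2) seeded at 1×10^5 cells/ml, cultured 24 h, then exposed to various drug concentrations; drug-containing medium renewed every 3 d. OD read at 450 nm after 9 days; percent cell death calculated; CC50 = concentration killing 50% of cells. Means of at least two experiments.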

Hepatitis B virus [10] = assay: Antiviral activity against Hepatitis B virus infected in human HepG2.2.15 cells assessed as cell survival at 75 uM after 9 days (reference value: 100%); details: HepG2 2.2.15, 216 h; outline: as §2
Hepatitis B virus [11] = assay: Antiviral activity against Hepatitis B virus infected in human HepG2.2.15 cells assessed as cell survival at 37.5 uM after 9 days (reference value: 100%); details: HepG2 2.2.15, 216 h; outline: as §2
Hepatitis B virus [12] = assay: Antiviral activity against Hepatitis B virus infected in human HepG2.2.15 cells assessed as inhibition of HBeAg secretion at 150 uM after 3 days by ELISA; details: HepG2 2.2.15, 72 h; outline: as §1
Hepatitis B virus [13] = assay: Antiviral activity against Hepatitis B virus infected in human HepG2.2.15 cells assessed as inhibition of HBeAg secretion at 75 uM after 3 days by ELISA; details: HepG2 2.2.15, 72 h; outline: as §1
Hepatitis B virus [14] = assay: Antiviral activity against Hepatitis B virus infected in human HepG2.2.15 cells assessed as inhibition of HBeAg secretion at 37.5 uM after 3 days by ELISA; details: HepG2 2.2.15, 72 h; outline: as §1
Hepatitis B virus [15] = assay: Antiviral activity against Hepatitis B virus infected in human HepG2.2.15 cells assessed as inhibition of HBeAg secretion at 150 uM after 6 days by ELISA; details: HepG2 2.2.15, 144 h; outline: as §1
Hepatitis B virus [16] = assay: Antiviral activity against Hepatitis B virus infected in human HepG2.2.15 cells assessed as inhibition of HBeAg secretion at 300 uM after 9 days by ELISA; details: HepG2 2.2.15, 216 h; outline: as §1
Hepatitis B virus [17] = assay: Antiviral activity against Hepatitis B virus infected in human HepG2.2.15 cells assessed as inhibition of HBeAg secretion at 37.5 uM after 9 days by ELISA; details: HepG2 2.2.15, 216 h; outline: as §1
Hepatitis B virus [18] = assay: Antiviral activity against Hepatitis B virus infected in human HepG2.2.15 cells assessed as inhibition of HBV DNA copies per uL at 300 uM after 3 days by real-time fluorescence quantitative PCR analysis; details: HepG2 2.2.15, 72 h

Row | SMILES | Ratio CC50/IC50 [1] | Ratio CC50/IC50 [2] | inhibition at 150 µM (Hepatitis B virus [3]) [%] | inhibition at 37.5 µM (Hepatitis B virus [4]) [%] | inhibition at 300 µM (Hepatitis B virus [5]) [%] | inhibition at 75 µM (Hepatitis B virus [6]) [%] | inhibition at 37.5 µM (Hepatitis B virus [7]) [%] | inhibition at 37.5 µM (Hepatitis B virus [8]) [%] | viability at 150 µM (Hepatitis B virus [9]) [%] | viability at 75 µM (Hepatitis B virus [10]) [%] | viability at 37.5 µM (Hepatitis B virus [11]) [%] | inhibition at 150 µM (Hepatitis B virus [12]) [%] | inhibition at 75 µM (Hepatitis B virus [13]) [%] | inhibition at 37.5 µM (Hepatitis B virus [14]) [%] | inhibition at 150 µM (Hepatitis B virus [15]) [%] | inhibition at 300 µM (Hepatitis B virus [16]) [%] | inhibition at 37.5 µM (Hepatitis B virus [17]) [%] | inhibition at 300 µM (Hepatitis B virus [18]) [%]
1 | COc1cc(/C=C/C(=O)O/N=C/c2ccco2)cc2c1OCO2 | 10.89 | 5.87 | 56.3 | 22.3 | 70.7 | 40.1 | 24.9 | 36.5 | 91.5 | 95.4 | 109 | 51.5 | 32.1 | 24.9 | 55.5 | 74.6 | 31 | 46.5
2 | O=C(/C=C/c1ccc2c(c1)OCO2)O/N=C/c1ccccn1 | 40.82 | 10.8 | 63.8 | 36.4 | 88.7 | 67.3 | 55.4 | 70.7 | 53.8 | 72.9 | 79.3 | 55.9 | 47.5 | 31.7 | 77.6 | 96.4 | 82.5 | 62.8
3 | Nc1ccn([C@@H]2CS[C@H](CO)O2)c(=O)n1 [LAMIVUDINE] | 2.13 | 82.84 | 28.6 | 11.6 | 43.6 | 24.1 | 7.98 | 25.2 | 82.4 | 95.9 | 118 | 23.9 | 15.1 | 10.1 | 31.1 | 4 | 18.4 | 59.5
4 | COc1cc(/C=C/C(=O)O/N=C/c2ccccn2)cc2c1OCO2 | 8.85 | 6.78 | 41.2 | 17.2 | 76.6 | 43.9 | 25.3 | 30.4 | 82.8 | 94.2 | 101 | 45.5 | 27.3 | 17.8 | 63.5 | 82.6 | 30 | 41.1
